# Assay results gathered from unrelated publications.
# Each line is one published result; the experiments were not run side by side.
# Target: Ephrin type-A receptor 5 (EPHA5, Homo sapiens, UniProt P54756)
Structure (SMILES),test,setting,remaining binding [%]
CN(C)c1ncc(F)c(-c2cnn3ncccc23)n1,binding,1 µM,100
COc1ncc2cc3ccccc3nc2c1C#N,"cell-free assay, competition with immobilised ligand",5 µM,99
FC(F)(F)Oc1cccc(-c2cnc3ccc(-c4ccncc4)nn23)c1,"cell-free assay, competition with immobilised ligand",5 µM,90
CNC(=O)[C@@H]1CC[C@@H](n2c(-c3ccc4cnccc4c3)nc3ccc(C(=O)NCc4cccc(C(N)=O)c4)cc32)C1,"binding, competition with immobilised ligand",1 µM,100
C[C@H]1CCN(c2nccc(-c3cnn4ncccc34)n2)C1,binding,1 µM,95
O=C(Nc1c[nH]nc1C(=O)NC1CCNCC1)c1cc(F)cc(F)c1,"binding, competition with immobilised ligand",1 µM,100
c1cncc(-c2cccc(Nc3nccc(NC4CCCCC4)n3)c2)c1,"binding, competition with immobilised ligand",10 µM,100
COc1ccnn2ncc(-c3ccnc(N(C)C)n3)c12,binding,1 µM,100
C[C@@]1(Cc2ccc(C#N)cc2)C(=O)N(c2cc(Cl)cc(Cl)c2)c2ncc(C(=O)NC3(c4nc(C5CCC5)no4)CC3)n21,"cell-free assay, competition with immobilised ligand",1 µM,100
N[C@@H]1CCN(c2nccc(-c3cnn4ncccc34)n2)C1,binding,1 µM,100
CNC(=O)Nc1ccc2c(c1)[C@@]1(CC2)OC(=O)N(CC(=O)N(Cc2ccc(F)cc2)[C@@H](C)C(F)(F)F)C1=O,"cell-free assay, competition with immobilised ligand",1 µM,94
O=C(c1ccc(Nc2nccc(-c3cc4ccccc4s3)n2)cc1)N1CCC(N2CCCC2)CC1,"binding, competition with immobilised ligand",1 µM,100
CC1=C(C#N)C(c2ccc3c(c2)c(NC(=O)c2ccccc2C)nn3C)C(C#N)=C(C)N1,"cell-free assay, competition with immobilised ligand",1 µM,77
c1cnn2ncc(-c3ccnc(N4CCC45COC5)n3)c2c1,binding,1 µM,99
O=C(Nc1cnc(Oc2ccc(F)cc2)nc1)N1CCc2ncccc2[C@@H]1c1ccc(F)cc1,"cell-free assay, competition with immobilised ligand",1 µM,100
O=C(c1ccc(Nc2ncc(Cl)c(-c3ccc(Cl)s3)n2)cc1)N1CCC(N2CCCC2)CC1,"binding, competition with immobilised ligand",1 µM,98
Cc1cc(C)c(-n2ccn3nc(-c4cccnc4)cc23)cc1NC(=O)c1cc(C#N)cc(S(F)(F)(F)(F)F)c1,"cell-free assay, competition with immobilised ligand",0.1 µM,92.4
CN(CCCC(F)(F)F)c1nccc(-c2cnn3ncccc23)n1,binding,1 µM,100
CC1=C(C#N)[C@@H](c2ccc3[nH]nc(C)c3c2)C(C#N)=C(c2ccc(Cl)cc2)N1,"cell-free assay, competition with immobilised ligand",1 µM,100
O=C(c1ccc(Nc2ncc(Cl)c(-c3cc4ccccc4s3)n2)cc1)N1CCC(N2CCCC2)CC1,"binding, competition with immobilised ligand",1 µM,86
